Experimental findings from ChEMBL document CHEMBL1133685, “Synthesis of new 2,6-prolylxylidide analogues of tocainide as stereoselective blockers of voltage-gated Na(+) channels with increased potency and improved use-dependent activity” (J Med Chem, 2000) are described below.

The nature of assay [1]: Half maximal concentration for producing a phasic block in skeletal muscle fibers (cumulative sodium current reduction at 10 Hz stimulations frequency). It is filed as functional, tissue-based, Muscle tissue. In a few lines: (§1)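 Four-pool grease-gap voltage clamp on single skeletal muscle fibers; the central pool held external solution (mM: NaCl 77, choline Cl 38, CaCl2 1.8, KCl 2.5, Na2HPO4 2.15, NaH2PO4 0.85) with drug added. Recordings at 10 °C after 10 min equilibration, holding potential -100 mV, 10-ms test pulses to -20 mV. IC50 for I_Namax block came from a logistic fit of concentration-response data, 3-7 fibers per point, mean ± SEM.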

A short description of assay [2]: Half maximal concentration for producing a tonic block in skeletal muscle fibers (block of sodium channel at resting conditions evaluated during infrequent depolarizing pulses). In kind it is functional, tissue-based, Muscle tissue. In a few lines:
as §1

A short description of assay [3]: In vitro potential anti-myotonic activity as potency in phasic block in relation to tocainide (tocainide = 1). In kind it is functional. In a few lines: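 Phasic block was measured at 10 Hz by voltage clamp of skeletal muscle fiber Na+ current at 10 °C, holding potential -100 mV, pulses to -20 mV. The IC50 came from a logistic concentration-response fit, and potency was expressed relative to tocainide (tocainide = 1).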

Assay [4] can be described thus: Ratio of IC50 tonic block to IC50 phasic block. It is filed as functional.

The term IC50 denotes the concentration that gives 50% inhibition.

`Cc1cccc(C)c1NC(=O)[C@H]1CCCN1C`: the IC50 in assay [1] came to 100 µM; in assay [2], 300 µM. This compound registered an Activity in assay [3] of 2.7. Besides, the Ratio in assay [4] is 3.
In the same order, the values of `Cc1cccc(C)c1N(C)C(=O)[C@@H]1CCCN1` are 67 µM, 104 µM, 3 and 1.5.
Turning to `Cc1cccc(C)c1N(C)C(=O)[C@H]1CCCN1`, the IC50 is 217 µM in assay [1] and 340 µM in assay [2]. The compound also yielded an Activity in assay [3] of 1. Besides, in assay [4], the Ratio is 1.6.
In the same order, the values of `Cc1cccc(C)c1NC(=O)[C@H](C)N` [S-TOCAINIDE] are 220 µM, 520 µM, 1 and 2.4.
In the same order, the values of `Cc1cccc(C)c1NC(=O)[C@@H](C)N` [(R)-TOCAINIDE] are 270 µM, 580 µM, 1 and 2.1.
In the same order, the values of `Cc1cccc(C)c1NC(=O)[C@@H]1CCCN1C` are 28 µM, 106 µM, 8 and 3.4.
`Cc1cccc(C)c1N(C)C(=O)[C@H]1CCCN1C`: the IC50 is 440 µM in assay [1] and over 500 µM in assay [2]. In addition, the Activity in assay [3] was determined as 0.6. The Ratio in assay [4] was over 1.1.
In the same order, the values of `Cc1cccc(C)c1N(C)C(=O)[C@@H]1CCCN1C` are 198 µM, 286 µM, 1.1 and 1.4.
In the same order, the values of `Cc1cccc(C)c1NC(=O)[C@@H]1CCCN1` are 44 µM, 230 µM, 5 and 5.2.
In the same order, the values of `Cc1cccc(C)c1NC(=O)[C@H]1CCCN1` are 13 µM, 110 µM, 21 and 8.5.
